Assay results published in ChEMBL document CHEMBL4665829, “Synthesis, Structure-Activity Relationship, and Antimalarial Efficacy of 6-Chloro-2-arylvinylquinolines” (J Med Chem, 2020).
Calls of active or inactive are those of the source. The calls are words filed in the database; no cut-off is given here.

system: Hemozoin; assay: Inhibition of beta-hematin formation at 12.5 to 200 uM after 16 hrs by inverted microscopic analysis; conditions: dose microM 12.5-200, time 16.0 hrs
Summary of the method: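 Hemin (2 mM stock in 0.1 M NaOH; 100 μM final), propionate buffer pH 5.2 and sonicated phosphatidylcholine were incubated with a compound concentration series for 16 h at 37 °C with gentle shaking. Crystals were imaged by inverted microscope before quenching with 7.5% SDS in bicarbonate, pH 9.1. Free hemin was measured at 405 nm against a 0–16 μM calibration. Three independent experiments.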

Row | Compound | inhibition
1 | CCN(CC)CCCC(C)Nc1ccnc2cc(Cl)ccc12 (stereo unspecified) [CHLOROQUINE] | Active

system: not listed separately; assay: Intrinsic clearance in mouse liver microsomes assessed as parent compound at 1 uM after 60 mins in presence of NADPH by LC-MS analysis; assay type: ADME, Microsome; conditions: not given
Summary of the method: (§1)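 Mouse liver microsomes (0.5 mg/mL final protein) in 0.1 M phosphate, pH 7.4, with compound at 1 μM, 37 °C with shaking. Aliquots were quenched in cold acetonitrile and centrifuged; LC–MS gave parent peak area at 60 min relative to 0 min.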

Row | Compound | CLH [µL/min/mg]
2 | CN(C)CCNc1cc(/C=C/c2cccc(F)c2)nc2ccc(Cl)cc12 | 32.1
3 | Fc1ccc(/C=C/c2cc(NCCCCN3CCOCC3)c3cc(Cl)ccc3n2)cc1 | 62.4
4 | Clc1ccc2nc(/C=C/c3ccncc3)cc(NCCCCN3CCOCC3)c2c1 | 96.2
5 | Fc1ccc(/C=C/c2cc(NCCCCN3CCOCC3)c3cc(Cl)ccc3n2)cc1F | 53.7

system: Plasmodium falciparum; assay: Antiplasmodial activity against chloroquine-sensitive Plasmodium falciparum 3D7 infected in human erythrocytes assessed as reduction in microbial growth after 72 hrs by SYBR green I staining based fluorescence assay; assay type: functional, organism-based; conditions: 3D7, Erythrocyte
Summary of the method: (§2)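 SYBR Green I assay: twofold serial dilutions on P. falciparum cultures at 1% parasitemia, 1% hematocrit, 37 °C, 5% CO₂, 72 h, max 0.1% DMSO. DMSO and CQ as growth and inhibition controls. Plates frozen at −80 °C, thawed, lysed in Tris/saponin/EDTA/Triton buffer with 0.01% SYBR Green I, 1 h dark at room temperature. Fluorescence read at 485 ex/530 em. EC50 by nonlinear dose–response fit.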

Row | Compound | EC50 [nM]
6 | CCN(CC)CCCC(C)Nc1ccnc2cc(Cl)ccc12 (stereo unspecified) [CHLOROQUINE] | 17.8
7 | CN(C)CCNc1cc(/C=C/c2cccc(F)c2)nc2ccc(Cl)cc12 | 23
8 | Fc1ccc(/C=C/c2cc(NCCCCN3CCOCC3)c3cc(Cl)ccc3n2)cc1 | 6.9
9 | Clc1ccc2nc(/C=C/c3ccncc3)cc(NCCCCN3CCOCC3)c2c1 | 20.8
10 | Fc1ccc(/C=C/c2cc(NCCCCN3CCOCC3)c3cc(Cl)ccc3n2)cc1F | 27.6

system: not listed separately; assay: Stability of compound in mouse liver microsomes assessed as parent compound remaining at 1 uM after 60 mins in presence of NADPH by LC-MS analysis; assay type: ADME, Microsome; conditions: 1 h; summary of the method: as §1

Row | Compound | Stabilty [%]
11 | CN(C)CCNc1cc(/C=C/c2cccc(F)c2)nc2ccc(Cl)cc12 | 38.2
12 | Fc1ccc(/C=C/c2cc(NCCCCN3CCOCC3)c3cc(Cl)ccc3n2)cc1 | 15.4
13 | Clc1ccc2nc(/C=C/c3ccncc3)cc(NCCCCN3CCOCC3)c2c1 | 5.6
14 | Fc1ccc(/C=C/c2cc(NCCCCN3CCOCC3)c3cc(Cl)ccc3n2)cc1F | 19.9

system: not listed separately; assay: Resistant index, ratio of EC50 for antiplasmodial activity against chloroquine-resistant Plasmodium falciparum Dd2 to antiplasmodial activity against chloroquine-sensitive Plasmodium falciparum 3D7; assay type: functional; conditions: not given

Row | Compound | Ratio EC50
15 | CN(C)CCNc1cc(/C=C/c2cccc(F)c2)nc2ccc(Cl)cc12 | 0.3
16 | Fc1ccc(/C=C/c2cc(NCCCCN3CCOCC3)c3cc(Cl)ccc3n2)cc1 | 0.3
17 | Clc1ccc2nc(/C=C/c3ccncc3)cc(NCCCCN3CCOCC3)c2c1 | 0.5
18 | Fc1ccc(/C=C/c2cc(NCCCCN3CCOCC3)c3cc(Cl)ccc3n2)cc1F | 0.9

system: HepG2; assay: Cytotoxicity against human HepG2 cells assessed as reduction in cell viability after 48 hrs by MTS assay; assay type: cell-based; conditions: HepG2, 48 h
Summary of the method: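 HepG2 cells were seeded at 2250 per well and grown 24 h at 37 °C, 5% CO₂. Serial dilutions starting at 25 μM were added for a further 48 h. MTS was then added for 3 h at 37 °C and absorbance read at 490 nm. EC₅₀ came from nonlinear dose–response fits.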

Row | Compound | EC50 [nM]
19 | CCN(CC)CCCC(C)Nc1ccnc2cc(Cl)ccc12 (stereo unspecified) [CHLOROQUINE] | 10400
20 | CN(C)CCNc1cc(/C=C/c2cccc(F)c2)nc2ccc(Cl)cc12 | 4780
21 | Fc1ccc(/C=C/c2cc(NCCCCN3CCOCC3)c3cc(Cl)ccc3n2)cc1 | 3550
22 | Clc1ccc2nc(/C=C/c3ccncc3)cc(NCCCCN3CCOCC3)c2c1 | 5670
23 | Fc1ccc(/C=C/c2cc(NCCCCN3CCOCC3)c3cc(Cl)ccc3n2)cc1F | 10400

system: Plasmodium falciparum; assay: Antiplasmodial activity against chloroquine-resistant Plasmodium falciparum Dd2 infected in human erythrocytes assessed as reduction in microbial growth after 72 hrs by SYBR green I staining based fluorescence assay; assay type: functional, organism-based; conditions: Dd2, Erythrocyte; summary of the method: as §2

Row | Compound | EC50 [nM]
24 | CCN(CC)CCCC(C)Nc1ccnc2cc(Cl)ccc12 (stereo unspecified) [CHLOROQUINE] | 174
25 | CN(C)CCNc1cc(/C=C/c2cccc(F)c2)nc2ccc(Cl)cc12 | 5.9
26 | Fc1ccc(/C=C/c2cc(NCCCCN3CCOCC3)c3cc(Cl)ccc3n2)cc1 | 2.4
27 | Clc1ccc2nc(/C=C/c3ccncc3)cc(NCCCCN3CCOCC3)c2c1 | 9.9
28 | Fc1ccc(/C=C/c2cc(NCCCCN3CCOCC3)c3cc(Cl)ccc3n2)cc1F | 25.5

system: not listed separately; assay: Half life in mouse liver microsomes at 1 uM after 60 mins in presence of NADPH by LC-MS analysis; assay type: ADME, Microsome; conditions: 1 h; summary of the method: as §1

Row | Compound | t1/2 [min]
29 | CN(C)CCNc1cc(/C=C/c2cccc(F)c2)nc2ccc(Cl)cc12 | 43.2
30 | Fc1ccc(/C=C/c2cc(NCCCCN3CCOCC3)c3cc(Cl)ccc3n2)cc1 | 22.2
31 | Clc1ccc2nc(/C=C/c3ccncc3)cc(NCCCCN3CCOCC3)c2c1 | 14.4
32 | Fc1ccc(/C=C/c2cc(NCCCCN3CCOCC3)c3cc(Cl)ccc3n2)cc1F | 25.8

system: not listed separately; assay: Selectivity index, ratio of EC50 for cytotoxicity against human HepG2 cells to antiplasmodial activity against chloroquine-resistant Plasmodium falciparum Dd2; assay type: toxicity, cell-based; conditions: read-out: Ratio EC50

Row | Compound | selectivity ratio
33 | CN(C)CCNc1cc(/C=C/c2cccc(F)c2)nc2ccc(Cl)cc12 | 810
34 | Fc1ccc(/C=C/c2cc(NCCCCN3CCOCC3)c3cc(Cl)ccc3n2)cc1 | 1480
35 | Clc1ccc2nc(/C=C/c3ccncc3)cc(NCCCCN3CCOCC3)c2c1 | 561
36 | Fc1ccc(/C=C/c2cc(NCCCCN3CCOCC3)c3cc(Cl)ccc3n2)cc1F | 241
